Measurements: paper PMC9989852 (Food and chemical toxicology : an international journal …, 2022)

Columns and labels:
[1] = tested on: spleen; assay: Spleen phenotyping by flow cytometry after 28-day dermal exposure; format: in vivo, B6C3F1 mice; conditions: 28 days
How it was run: (§1)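 Female B6C3F1 mice (5/group) received 25 μl/ear daily to the dorsal ears in acetone. About 24 h after the last dose, tissues went into RPMI: both auricular dLNs, half spleen and one ear pinna. Single-cell suspensions were acquired on an LSR II, with populations gated per supplemental strategy and FMO gating controls. Results are mean ± SE, n=5, by one-way ANOVA.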

[2] = tested on: ear pinna; assay: Skin; format: in vivo, B6C3F1 mice; conditions: dermal, 28 days
How it was run: as §1

[3] = tested on: B6C3F1 mice; assay: Serum chemistries after 28-day dermal exposure; format: in vivo; conditions: 28 days
How it was run: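 Female B6C3F1 mice received daily dorsal ear application (25 μl/ear, acetone vehicle). About 24 h after the last dose, blood was taken by cardiac puncture. Serum was separated by centrifugation and stored at −20 °C. ALKP, BUN, glucose and cholesterol were read on a Catalyst DX analyzer. Data are mean ± SE of 4–5 mice, ANOVA with Dunnett's; ALKP was also tested by linear regression (p < 0.05).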

O=C(O)C(F)(F)C(F)(F)C(F)(F)C(F)(F)F [PFPeA, perfluoropentanoic acid]
spleen NK cell frequency ([1]; 1.25%): increase | spleen MFI of CD86 on B-cells ([1]; 2.5%): increase | spleen MFI of MHCII on B-cells ([1]; 2.5%): increase | spleen NK cell frequency ([1]; 2.5%): increase | spleen number of CD4^+ T-cells ([1]; 2.5%): significant decrease | spleen number of CD11b + Ly6C− cells ([1]; 2.5%): significant decrease | spleen MFI of CD86 on B-cells ([1]; 5%): increase | spleen MFI of MHCII on B-cells ([1]; 5%): increase | spleen NK cell frequency ([1]; 5%): increase | Ear CD4^+ cell number ([2]; 1.25%): 2.55 ± 0.41 × 10^3 | Ear CD4^+ frequency ([2]; 1.25%): 2.93 ± 0.23 % | Ear CD8^+ cell number ([2]; 1.25%): 1.38 ± 0.17 × 10^2 | Ear CD8^+ frequency ([2]; 1.25%): 0.16 ± 0.02% | Ear CD45^+ cell number ([2]; 1.25%): 8.61 ± 1.11 × 10^4 | Ear CD45^+ frequency ([2]; 1.25%): 8.16 ± 0.67% | Ear CD lib- F4/80+ DCs cell number ([2]; 1.25%): 17.60 ± 3.16 × 10^2 | Ear CDllb + F4/80+ DCs cell number ([2]; 1.25%): 26.50 ± 4.08 × 10^2 | Ear CDllb- F4/80+ DCs frequency ([2]; 1.25%): 2.10 ± 0.37% | Ear CDllb- F4/80-DCs cell number ([2]; 1.25%): 2.15 ± 0.38 × 10^3 | Ear Dendritic Cells cell number ([2]; 1.25%): 6.78 ± 0.97 × 10^3 | Ear Dendritic Cells frequency ([2]; 1.25%): 7.83 ± 0.37% | Ear Eosinophils cell number ([2]; 1.25%): 2.72 ± 0.51 × 10^3 | Ear Eosinophils frequency ([2]; 1.25%): 3.13 ± 0.31% | Ear NK cell number ([2]; 1.25%): 5.64 ± 0.85 × 10^2 | Ear NK frequency ([2]; 1.25%): 0.66 ± 0.06% | Ear Neutrophils cell number ([2]; 1.25%): 2.28 ± 0.53 × 10^2 | Ear Neutrophils frequency ([2]; 1.25%): 0.27 ± 0.06% | Ear Total Cellularity ([2]; 1.25%): 1.05 ± 0.10 × 10^6 | Ear CD4^+ cell number ([2]; 2.5%): 4.65 ± 0.67 × 10^3 | Ear CD45^+ cell number ([2]; 2.5%): 10.30 ± 1.26 × 10^4 | Ear CD45^+ frequency ([2]; 2.5%): 11.46 ± 1.03 % | Ear CD lib- F4/80+ DCs cell number ([2]; 2.5%): 17.80 ± 3.48 × 10^2 | Ear CDllb + F4/80+ DCs frequency ([2]; 2.5%): 4.22 ± 0.51 % | Ear CDllb- F4/80+ DCs frequency ([2]; 2.5%): 1.73 ± 0.22% | Ear CDllb- F4/80-DCs cell number ([2]; 2.5%): 2.79 ± 0.54 × 10^3 | Ear Dendritic Cells cell number ([2]; 2.5%): 9.44 ± 2.00 × 10^3 | Ear NK cell number ([2]; 2.5%): 5.86 ± 0.63 × 10^2 | Ear NK frequency ([2]; 2.5%): 0.57 ± 0.01% | Ear Neutrophils cell number ([2]; 2.5%): 3.16 ± 0.37 × 10^2 | Ear Neutrophils frequency ([2]; 2.5%): 0.32 ± 0.05% | Ear Total Cellularity ([2]; 2.5%): 0.88 ± 0.04 × 10^6 | Ear CD4^+ cell number ([2]; 5%): 10.80 ± 1.17 × 10^3 | Ear CD4^+ frequency ([2]; 5%): 5.64 ± 0.27 % | Ear CD8^+ cell number ([2]; 5%): 8.33 ± 1.57 × 10^2 | Ear CD8^+ frequency ([2]; 5%): 0.42 ± 0.04 % | Ear CD45^+ cell number ([2]; 5%): 19.40 ± 2.55 × 10^4 | Ear CD45^+ frequency ([2]; 5%): 13.60 ± 0.97 % | Ear CD lib- F4/80+ DCs cell number ([2]; 5%): 45.60 ± 8.63 × 10^2 | Ear CDllb + F4/80+ DCs cell number ([2]; 5%): 86.70 ± 10.20 × 10^2 | Ear CDllb + F4/80+ DCs frequency ([2]; 5%): 4.51 ± 0.18 % | Ear CDllb- F4/80+ DCs frequency ([2]; 5%): 2.36 ± 0.35% | Ear CDllb- F4/80-DCs cell number ([2]; 5%): 6.19 ± 0.94 × 10^3 | Ear CDllb- F4/80-DCs frequency ([2]; 5%): 3.16 ± 0.10 % | Ear Dendritic Cells cell number ([2]; 5%): 20.20 ± 2.65 × 10^3 | Ear Dendritic Cells frequency ([2]; 5%): 10.42 ± 0.36 % | Ear Eosinophils cell number ([2]; 5%): 13.50 ± 2.05 × 10^3 | Ear Eosinophils frequency ([2]; 5%): 7.35 ± 1.24 % | Ear NK cell number ([2]; 5%): 16.10 ± 4.27 × 10^2 | Ear NK frequency ([2]; 5%): 0.80 ± 0.12% | Ear Neutrophils cell number ([2]; 5%): 21.60 ± 8.98 × 10^2 | Ear Neutrophils frequency ([2]; 5%): 0.97 ± 0.31 % | Ear Total Cellularity ([2]; 5%): 1.41 ± 0.11 × 10^6 | serum cholesterol ([3]; 1.25%): decrease | serum urea nitrogen (BUN), decrease ([3]; 2.5%): 20% | serum glucose, increase compared to vehicle control ([3]; 5%): 30% | serum urea nitrogen (BUN), decrease ([3]; 5%): 22% | serum alanine aminotransferase (ALT) ([3]; any concentration, data not shown): No change
